Test results as given in ChEMBL document CHEMBL2331221, “Potent elastase inhibitors from cyanobacteria: structural basis and mechanisms mediating cytoprotective and anti-inflammatory effects in bronchial epithelial cells” (J Med Chem, 2013).
Active and inactive are the calls of the source. The rule behind the calls is not given here.

What was measured:
[1] = Antiproteolytic activity against elastase (unknown origin); design: species or system Homo sapiens
Method in brief: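 Inhibitor in DMSO pre-incubated with elastase in Tris-HCl pH 8.0 for 15 min at room temperature. Reaction started with N-succinyl-Ala-Ala-Ala-p-nitroanilide (2 mM in the added substrate solution). Absorbance at 405 nm read every 30 s. Activity is the initial slope of each progress curve, as percent of the uninhibited reaction.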

[2] = Inhibition of bovine pancreatic chymotrypsin assessed as proteolysis using N-succinyl-Gly-Gly-Phe-p-nitroanilide substrate incubated for 30 mins prior to substrate addition; design: species or system Bos taurus
[3] = target: T1, Neutrophil elastase (Homo sapiens) (UniProt P08246); details: BEAS2B, 100 uM
T1 sequence (whole entry): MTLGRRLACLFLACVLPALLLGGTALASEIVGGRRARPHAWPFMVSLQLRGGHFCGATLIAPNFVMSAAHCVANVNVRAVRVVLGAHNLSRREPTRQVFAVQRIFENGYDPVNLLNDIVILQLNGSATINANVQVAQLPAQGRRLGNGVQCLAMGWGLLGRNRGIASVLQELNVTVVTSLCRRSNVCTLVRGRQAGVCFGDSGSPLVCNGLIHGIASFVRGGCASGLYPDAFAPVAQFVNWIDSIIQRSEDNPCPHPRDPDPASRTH

[4] = target: T1, Neutrophil elastase (Homo sapiens); details: BEAS2B, 100 uM; remark: listed apart in the source
[5] = Inhibition of porcine pancreatic elastase assessed as proteolysis using N-succinyl-Ala-Ala-Ala-p-nitroanilide substrate incubated for 15 mins prior to substrate addition measured every 30 seconds; design: species or system Sus scrofa
[6] = species: Homo sapiens; experiment: Inhibition of human pancreatic chymotrypsin assessed as proteolysis using N-succinyl-Ala-Ala-Pro-Phe-p-nitroanilide substrate incubated at 10 uM for 30 mins prior to substrate addition; design: scale not given: the % may be the effect or the level left
Method in brief: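 Pancreatic chymotrypsin, bovine at 100 μg/mL or human at 50 μg/mL; reaction buffer, enzyme and inhibitor (DMSO) incubated 30 min at room temperature, then substrate added (bovine: N-succinyl-Gly-Gly-Phe-pNA; human: N-succinyl-Ala-Ala-Pro-Phe-pNA). Absorbance read at 405 nm; activity from reaction slope relative to solvent control.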

[7] = Inhibition of human pancreatic chymotrypsin assessed as proteolysis using N-succinyl-Ala-Ala-Pro-Phe-p-nitroanilide substrate incubated for 30 mins prior to substrate addition
[8] = target: T1, Neutrophil elastase (Homo sapiens); details: BEAS2B, 100 uM; remark: listed apart in the source

**Q.** For `C/C=C1\NC(=O)[C@@H](NC(=O)[C@@H](NC(=O)[C@H](C)NC(C)=O)C(C)C)[C@@H](C)OC(=O)[C@H](C(C)C)NC(=O)[C@H](Cc2ccc(O)cc2)N(C)C(=O)[C@H](Cc2ccccc2)N2C(=O)[C@H](CC[C@H]2O)NC1=O` [LYNGBYASTATIN 8], which IC50 [1] is on record?
**A.** 0.12 µM

**Q.** With `CC(C)(C)C(=O)Oc1ccc(S(=O)(=O)Nc2ccccc2C(=O)NCC(=O)O)cc1` as the compound, how does the IC50 [2] read?
**A.** 4.08 µM

**Q.** And the inhibition [3]?
**A.** Active

**Q.** What about the inhibition [4] of the same compound?
**A.** Active

**Q.** And the IC50 [5]?
**A.** 2.81 µM

**Q.** And the Activity [6]?
**A.** 55.1%

**Q.** What about the IC50 [7] of the same compound?
**A.** > 10 µM

**Q.** What about the inhibition [8] of the same compound?
**A.** Active

**Q.** With `C/C=C1\NC(=O)[C@@H](NC(=O)[C@@H](NC(=O)[C@H](C)NC(=O)CCC)C(C)C)[C@@H](C)OC(=O)[C@H](C(C)C)NC(=O)[C@H](Cc2ccc(O)cc2)N(C)C(=O)[C@H](Cc2ccccc2)N2C(=O)[C@H](CC[C@H]2O)NC1=O` [LYNGBYASTATIN 9] as the compound, how does the IC50 [1] read?
**A.** 0.12 µM

**Q.** For `C/C=C1\NC(=O)[C@@H](NC(=O)[C@@H](NC(=O)[C@@H](COS(=O)(=O)O)OC)[C@@H](C)CC)[C@@H](C)OC(=O)[C@H]([C@H](C)CC)NC(=O)[C@H](Cc2ccc(O)cc2)N(C)C(=O)[C@H](Cc2ccccc2)N2C(=O)[C@H](CC[C@H]2O)NC1=O` [symplostatin 10], which Activity [6] is on record?
**A.** 79.4%

**Q.** And the IC50 [7]?
**A.** > 10 µM

**Q.** What does the source list for `C/C=C1\NC(=O)[C@@H](NC(=O)[C@@H](NC(=O)[C@@H](COS(=O)(=O)O)OC)[C@@H](C)CC)[C@@H](C)OC(=O)[C@H]([C@H](C)CC)NC(=O)[C@H](Cc2ccccc2)N(C)C(=O)[C@H](Cc2ccccc2)N2C(=O)[C@H](CC[C@H]2O)NC1=O` [symplostatin 7]?
**A.** Activity [6]: 70.7%; IC50 [7]: > 10 µM

**Q.** With `C/C=C1\NC(=O)[C@@H](NC(=O)[C@@H](NC(=O)[C@@H](COS(=O)(=O)O)OC)C(C)C)[C@@H](C)OC(=O)[C@H]([C@H](C)CC)NC(=O)[C@H](Cc2ccc(O)cc2)N(C)C(=O)[C@H](Cc2ccccc2)N2C(=O)[C@H](CC[C@H]2O)NC1=O` [symplostatin 8] as the compound, how does the Activity [6] read?
**A.** 69%

**Q.** What about the IC50 [7] of the same compound?
**A.** > 10 µM

**Q.** What does the source list for `C/C=C1\NC(=O)[C@@H](NC(=O)[C@@H](NC(=O)[C@@H](COS(=O)(=O)O)OC)C(C)C)[C@@H](C)OC(=O)[C@H](C(C)C)NC(=O)[C@H](Cc2ccc(O)cc2)N(C)C(=O)[C@H](Cc2ccccc2)N2C(=O)[C@H](CC[C@H]2O)NC1=O` [symplostatin 9]?
**A.** Activity [6]: 73.9%; IC50 [7]: > 10 µM

**Q.** With `C/C=C1\NC(=O)[C@@H](NC(=O)[C@@H](NC(=O)[C@@H](COS(=O)(=O)O)OC)C(C)C)[C@@H](C)OC(=O)[C@H](C(C)C)NC(=O)[C@H](Cc2ccccc2)N(C)C(=O)[C@H](Cc2ccccc2)N2C(=O)[C@H](CC[C@H]2O)NC1=O` [symplostatin 6] as the compound, how does the Activity [6] read?
**A.** 90.6%

**Q.** And the IC50 [7]?
**A.** > 10 µM

**Q.** Which Activity [6] does the source give for `C/C=C1\NC(=O)[C@@H](NC(=O)[C@H](CCc2ccc(O)cc2)NC(=O)[C@H](C)NC(=O)[C@H](O)COS(=O)(=O)O)[C@@H](C)OC(=O)[C@H](C(C)C)NC(=O)[C@H](Cc2ccc(O)cc2)N(C)C(=O)[C@H](Cc2ccccc2)N2C(=O)[C@H](CC[C@H]2O)NC1=O` [LYNGBYASTATIN 4] here?
**A.** 72.2%

**Q.** And the IC50 [7]?
**A.** > 10 µM
